# Laboratory results reported in ChEMBL document CHEMBL1123594, “Antiradiation compounds. 20. 1-Methylquinolinium(and pyridinium)-2-dithioacetic acid derivatives” (J Med Chem, 1987).
# Assays:
# Mus musculus [1] = assay: Percent protective effect was determined in mice using 849 rads for 30 min after (ip) administration of 600 mg/kg; assay type: functional
# Mus musculus [2] = assay: Percent protective effect was determined in mice using 849 rads for 30 min after (po) administration of 600 mg/kg; assay type: functional
# Mus musculus [3] = assay: Percent survival was determined over a period of 30 days after intraperitoneal administration of a dose of 18.8 mg/kg in mice; assay type: functional; conditions: ip, 720 h
# Summary of the method: (§1)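 Female C57 B16 mice (18-20 g), groups of 10, dosed ip in water or 10-20% aqueous ethanol (sometimes with Klucel or a Tween). Whole-body 1000-rad γ-irradiation 30 min after dosing. Survival was followed over 30 days, and animals alive beyond 30 days were counted as protected. Testing was done at Walter Reed Army Institute of Research.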
# Mus musculus [4] = assay: Percent survival was determined over a period of 30 days after intraperitoneal administration of a dose of 4.7 mg/kg in mice; assay type: functional; conditions: ip, 720 h; summary of the method: as §1
# Mus musculus [5] = assay: Percent survival was determined over a period of 30 days after intraperitoneal administration of a dose of 9.4 mg/kg in mice; assay type: functional; conditions: ip, 720 h; summary of the method: as §1
# [6] = Toxic dose was determined after (ip) administration of a dose of 18.8 mg/kg in mice at 1000-rad-gamma-radiation for 30 mins; assay type: toxicity, organism-based; design: dose 18.8 mg/kg; conditions: mouse, in vivo
# Summary of the method: (§2)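 Drug-toxicity deaths were counted within the radioprotection groups: 10 female C57 B16 mice, dosed by the route stated, then given whole-body 1000-rad γ-irradiation 30 min later. Deaths attributed to compound toxicity occurred before day 5 and were scored separately from the 30-day survival count.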
# Mus musculus [7] = assay: Percent survival was determined over a period of 30 days after intraperitoneal administration of a dose of 1.2 mg/kg in mice; assay type: functional; conditions: ip, 720 h; summary of the method: as §1
# Mus musculus [8] = assay: Percent survival was determined over a period of 30 days after intraperitoneal administration of a dose of 2.3 mg/kg in mice; assay type: functional; conditions: ip, 720 h; summary of the method: as §1
# [9] = Toxic dose was determined after (ip) administration of a dose of 4.7 mg/kg in mice at 1000-rad-gamma-radiation for 30 mins; assay type: toxicity, organism-based; design: dose 4.7 mg/kg; conditions: mouse, in vivo; summary of the method: as §2
# Mus musculus [10] = assay: Percent survival was determined over a period of 30 days after intraperitoneal administration of a dose of 0.6 mg/kg in mice; assay type: functional; conditions: ip, 720 h; summary of the method: as §1
# [11] = Toxic dose was determined after (ip) administration of a dose of 2.3 mg/kg in mice at 1000-rad-gamma-radiation for 30 mins; assay type: toxicity, organism-based; design: dose 2.3 mg/kg; conditions: mouse, in vivo; summary of the method: as §2
# Mus musculus [12] = assay: Percent survival was determined over a period of 30 days after intraperitoneal administration of a dose of 1.17 mg/kg in mice; assay type: functional; conditions: ip, 720 h; summary of the method: as §1
# Mus musculus [13] = assay: Percent survival was determined over a period of 30 days after intraperitoneal administration of a dose of 2.34 mg/kg in mice; assay type: functional; conditions: ip, 720 h; summary of the method: as §1
# Mus musculus [14] = assay: Percent survival was determined over a period of 30 days after intraperitoneal administration of a dose of 4.69 mg/kg in mice; assay type: functional; conditions: ip, 720 h; summary of the method: as §1
# [15] = Toxic dose was determined after (ip) administration of a dose of 4.69 mg/kg in mice at 1000-rad-gamma-radiation for 30 mins; assay type: toxicity, organism-based; design: dose 4.69 mg/kg; conditions: mouse, in vivo; summary of the method: as §2
# [16] = Toxic dose was determined after (ip) administration of a dose of 9.4 mg/kg in mice at 1000-rad-gamma-radiation for 30 mins; assay type: toxicity, organism-based; design: dose 9.4 mg/kg; conditions: mouse, in vivo; summary of the method: as §2
# Mus musculus [17] = assay: Percent protective effect was determined in mice using 825 rads for 30 min after administration of 120 mg/kg; assay type: functional
# Mus musculus [18] = assay: Percent survival was determined over a period of 30 days after intraperitoneal administration of a dose of 2.4 mg/kg in mice; assay type: functional; conditions: ip, 720 h; summary of the method: as §1
# Mus musculus [19] = assay: Percent survival was determined over a period of 30 days after intraperitoneal administration of a dose of 37.5 mg/kg in mice; assay type: functional; conditions: ip, 720 h; summary of the method: as §1
# Mus musculus [20] = assay: Percent survival was determined over a period of 30 days after intraperitoneal administration of a dose of 75 mg/kg in mice; assay type: functional; conditions: Mus musculus, ip, 720 h; summary of the method: as §1
# [21] = Toxic dose was determined after (ip) administration of a dose of 150 mg/kg in mice at 1000-rad-gamma-radiation for 30 mins; assay type: toxicity, organism-based; design: dose 150 mg/kg; conditions: mouse, in vivo; summary of the method: as §2
# Mus musculus [22] = assay: Percent survival was determined over a period of 30 days after intraperitoneal administration of a dose of 150 mg/kg in mice; assay type: functional; conditions: ip, 720 h; summary of the method: as §1
# Mus musculus [23] = assay: Percent survival was determined over a period of 30 days after intraperitoneal administration of a dose of 1200 mg/kg in mice; assay type: functional; conditions: ip, 720 h; summary of the method: as §1
# Mus musculus [24] = assay: Percent survival was determined over a period of 30 days after intraperitoneal administration of a dose of 300 mg/kg in mice; assay type: functional; conditions: ip, 720 h; summary of the method: as §1
# Mus musculus [25] = assay: Percent survival was determined over a period of 30 days after intraperitoneal administration of a dose of 600 mg/kg in mice; assay type: functional; conditions: ip, 720 h; summary of the method: as §1
# [26] = Toxic dose was determined in 10-20% ethanol by ip administration in mice. The radiation protective properties were evaluated for groups of 10 mice exposed to 849-rad-gamma-radiation 30 min after dosing.; assay type: toxicity, organism-based; conditions: mouse, in vivo
# [27] = Toxic dose was determined after (ip) administration of a dose of 1200 mg/kg in mice at 1000-rad-gamma-radiation for 30 mins; assay type: toxicity, organism-based; design: dose 1200 mg/kg; conditions: mouse, in vivo; summary of the method: as §2
SMILES,survival at 4.7 mg/kg (Mus musculus [4]),survival at 9.4 mg/kg (Mus musculus [5]),survival at 2.3 mg/kg (Mus musculus [8]),LD50 at 0.5 h [16],further results
N#CC(C(=O)N1CCCC1)=C([S-])[S-].[K+].[K+],–,–,–,–,Protective effect (Mus musculus [1]): 80%; Protective effect (Mus musculus [2]): 30%
CS/C(=C\c1cccc[n+]1C)N1CCOCC1.[I-],0%,0%,–,–,survival at 18.8 mg/kg (Mus musculus [3]): 0%; LD50 at 0.5 h [6]: 50 mg/kg
CCCCCCSC(=Cc1cccc[n+]1C)SCCCCCC.[I-],0%,–,0%,–,survival at 1.2 mg/kg (Mus musculus [7]): 0%; LD50 at 0.5 h [9]: 5 mg/kg
CCCCSC(=Cc1cccc[n+]1C)SCCCC.[I-],–,–,30%,–,survival at 0.6 mg/kg (Mus musculus [10]): 0%; survival at 1.2 mg/kg (Mus musculus [7]): 10%; LD50 at 0.5 h [11]: 3 mg/kg
CS/C(=C\c1ccc2ccccc2[n+]1C)N1CCCCC1.[I-],–,–,–,–,survival at 1.17 mg/kg (Mus musculus [12]): 30%; survival at 2.34 mg/kg (Mus musculus [13]): 70%; survival at 4.69 mg/kg (Mus musculus [14]): 10%; LD50 at 0.5 h [15]: 5 mg/kg
CSC(=Cc1cccc(C=C(SC)SC)[n+]1C)SC.[I-],10%,30%,10%,25 mg/kg,–
CSC(=Cc1c2ccccc2cc[n+]1C)SC.[I-],0%,20%,0%,15 mg/kg,–
COc1ccc2c(ccc(C=C(SC)SC)[n+]2C)c1.[I-],0%,0%,0%,30 mg/kg,–
N#CC(C(=O)c1ccccc1)=C([S-])[S-].[K+].[K+],–,–,–,–,Protective effect (Mus musculus [17]): 17%
CS/C(=C\c1ccc2ccccc2[n+]1C)N1CCN(CCCO)CC1.[I-],0%,30%,0%,> 10 mg/kg,–
CCSC(=Cc1cccc[n+]1C)SCC.[I-],0%,20%,–,20 mg/kg,–
CSC(=Cc1cccc(C)[n+]1C)SC.[I-],0%,0%,–,–,survival at 18.8 mg/kg (Mus musculus [3]): 40%; LD50 at 0.5 h [6]: 50 mg/kg
CS/C(=C\c1cccc[n+]1C)N1CCCCC1.[I-],20%,80%,–,25 mg/kg,survival at 2.4 mg/kg (Mus musculus [18]): 30%
Cc1ccc2c(ccc(CC(=S)[S-])[n+]2C)c1,–,–,–,–,survival at 37.5 mg/kg (Mus musculus [19]): 10%; survival at 75 mg/kg (Mus musculus [20]): 20%; LD50 at 0.5 h [21]: 225 mg/kg; survival at 150 mg/kg (Mus musculus [22]): 10%
C[n+]1c(CC(=S)[S-])cccc1CC(=S)[S-].[I-].[Na+].[Na+],–,–,–,–,survival at 1200 mg/kg (Mus musculus [23]): 0%; survival at 300 mg/kg (Mus musculus [24]): 0%; survival at 600 mg/kg (Mus musculus [25]): 0%; LD50 at 0.5 h [26]: > 600 mg/kg; LD50 at 0.5 h [27]: > 600 mg/kg
